Values after ≈ are worked out from the molar mass of the structure shown. “Also recorded” adds a separate entry of the source. Like-named read-outs stand apart in the source and are kept apart here.
What was measured:
Caco-2 [1] = conditions: cited from earlier work
E. faecium ATCC 700221 = experiment: Time-kill assay; assay type: cell-based; conditions: 5× MIC, 24 hours, 37 °C
plasma protein = conditions: cited from earlier work
VRE strains = experiment: MIC in ambient air versus 5% CO2 on representative enterococcal strains; assay type: cell-based, Enterococcus; conditions: five representative enterococcal strains
How it was run: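 CLSI broth microdilution. Enterococci grown overnight on trypticase soy agar at 37 °C, adjusted to 0.5 McFarland, then diluted in TSB to about 5 × 10^5 CFU/mL. Compounds from 10 mg/mL DMSO stocks serially diluted.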

[2] = In vivo pharmacokinetics, oral gavage; parameters: species or system mice; conditions: male, ICR, mouse, plasma, 10 mg/kg
Caco-2 [3] = experiment: Bi-directional Caco-2 permeability; assay type: in vitro ADME, human
How it was run: (§1)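 Bidirectional (A→B and B→A) transport across Caco-2 monolayers, run by a contract lab. Donor/receiver pH 6.5/7.4. Concentrations measured as chromatographic peak areas. Papp (10^-6 cm/s) derived from end-point receiver concentration, incubation time, monolayer area and mid-point donor concentration. Recovery (%) = donor plus receiver amounts at end, relative to donor amount at time zero.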

panel of VRE isolates = experiment: MIC50/MIC90 over panel of eleven VRE clinical isolates; assay type: cell-based, E. faecium, E. faecalis; conditions: Enterococcus
Aqueous solubility = assay type: physicochemical; conditions: for solubility at 24 h: PBS buffer, pH 7.4
[4] = Bi-directional Caco-2 permeability; assay type: in vitro ADME, human; conditions: human, Caco-2
How it was run: as §1

E. faecium HM-965 = experiment: MIC, broth microdilution; assay type: cell-based
How it was run: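 MIC by CLSI broth microdilution against E. faecium HM-965. Cells grown overnight on trypticase soy agar at 37 °C, set to 0.5 McFarland, and diluted in TSB to about 5 × 10^5 CFU/mL. Compounds from 10 mg/mL DMSO stocks serially diluted in plates.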

## CC(=O)Nc1nnc(S(N)(=O)=O)s1 [AZM, N-(5-sulfamoyl-1,3,4-thiadiazol-2-yl)acetamide]
Caco-2 [1]; Caco-2, pH 6
  Papp A → B: 0.19^f 10^−6 cm/sec
  Papp B → A: 0.77^f 10^−6 cm/sec
Caco-2 [1]; Caco-2
  apparent permeability coefficient, Papp, low-permeable drug class: < 5e+12 ×10⁻⁶ cm/s
  net transport (A➔B) with P-gp inhibitors: up to 1.92
Caco-2 [1]
  net transport (A➔B): 0.24
E. faecium ATCC 700221
  bacteriostatic or bactericidal activity: bacteriostatic
Plasma protein
  plasma protein binding: over 90%
VRE strains
  activity against VRE strains in presence of 5% CO2: inactive

## NS(=O)(=O)c1nnc(NC(=O)CC2CCCCC2)s1 [Compound 20, 2-Cyclohexyl-N-(5-sulfamoyl-1,3,4-thiadiazol-2-yl)acetamide]
VRE strains
  activity against VRE strains in presence of 5% CO2: inactive

## NS(=O)(=O)c1nnc(NC(=O)CCC2CCCCC2)s1 [Compound 22, 3-Cyclohexyl-N-(5-sulfamoyl-1,3,4-thiadiazol-2-yl)propanamide]
E. faecium ATCC 700221
  bacteriostatic or bactericidal activity: bacteriostatic
[2]
  concentration at 1440 min: 0 ng/mL
Caco-2 [3]; Caco-2, pH 6.5/7.4
  net transport (A➔B): 0.46
Panel of VRE isolates; read-out: MIC90 converted to molar cellular potency
  MIC90: 0.0942 µM
Aqueous solubility
  maximum solubility relative to MIC against E. faecium HM-965: approximately 1500 fold
  solubility at 24 h: 10.4 µg/mL (≈ 32.7 µM)

## NS(=O)(=O)c1nnc(NC(=O)CN2CCOCC2)s1 [Compound 26, 2-(Morpholin-1-yl)-N-(5-sulfamoyl-1,3,4-thiadiazol-2-yl)acetamide]
E. faecium ATCC 700221
  bacteriostatic or bactericidal activity: bacteriostatic
[4]
  recovery: 83%
Caco-2 [3]; Caco-2 permeability assay
  concentration of molecule in the receiver chambers: below the limit of detection
Aqueous solubility
  maximum solubility relative to MIC against E. faecium HM-965: approximately 40 fold
  solubility at 24 h: 39 µg/mL (≈ 127 µM)

## NS(=O)(=O)c1nnc(NCC2CCCCC2)s1 [Compound 30, 5-((cyclohexylmethyl)amino)-1,3,4-thiadiazole-2-sulfonamide]
E. faecium HM-965
  anti-VRE activity (in words): inactive against VRE

## CC(=O)Nc1nnc(S(C)(=O)=O)s1 [Compound 33, N-(5-(Methylsulfonyl)-1,3,4-thiadiazol-2-yl)acetamide]
E. faecium HM-965
  anti-VRE activity (in words): abolished the anti-VRE activity; also recorded: inactive against VRE strains; also recorded: complete loss of activity

## CC(=O)Nc1ncc(S(N)(=O)=O)s1 [Compound 34, N-(5-sulfamoylthiazol-2-yl)acetamide]
E. faecium HM-965
  anti-VRE activity (in words): abrogated activity against VRE; also recorded: complete loss of anti-VRE activity

## CC(=O)Nc1ccc(S(N)(=O)=O)cc1 [Compound 35, N-(4-sulfamoylphenyl)acetamide]
E. faecium HM-965
  anti-VRE activity (in words): complete loss of activity

## CC(=O)NC[C@H]1CN(c2ccc(N3CCOCC3)c(F)c2)C(=O)O1 [linezolid, reference compound]
E. faecium ATCC 700221
  bacteriostatic or bactericidal activity: bacteriostatic

## CN[C@H](CC(C)C)C(=O)N[C@H]1C(=O)N[C@@H](CC(N)=O)C(=O)N[C@H]2C(=O)N[C@H]3C(=O)N[C@H](C(=O)N[C@H](C(=O)O)c4cc(O)cc(O)c4-c4cc3ccc4O)[C@H](O)c3ccc(c(Cl)c3)Oc3cc2cc(c3O[C@@H]2O[C@H](CO)[C@@H](O)[C@H](O)[C@H]2O[C@H]2C[C@](C)(N)[C@H](O)[C@H](C)O2)Oc2ccc(cc2Cl)[C@H]1O [vancomycin, reference compound]
Panel of VRE isolates
  MIC90: > 64 µg/mL
